From ChEMBL document CHEMBL2440024, “Design, Synthesis, and Biological Evaluation of Novel Conformationally Constrained Inhibitors Targeting EGFR” (ACS Med Chem Lett, 2013)
Active and inactive are the calls of the source. The rule behind the calls is not given here.

Columns and labels:
[1] = target: T1, Epidermal growth factor receptor (Homo sapiens, UniProt P00533); test: Ratio of IC50 for wild type EGFR in human A431 cells to IC50 for wild type EGFR (unknown origin); format: cell-based; details: A-431
T1 sequence (P00533 whole entry): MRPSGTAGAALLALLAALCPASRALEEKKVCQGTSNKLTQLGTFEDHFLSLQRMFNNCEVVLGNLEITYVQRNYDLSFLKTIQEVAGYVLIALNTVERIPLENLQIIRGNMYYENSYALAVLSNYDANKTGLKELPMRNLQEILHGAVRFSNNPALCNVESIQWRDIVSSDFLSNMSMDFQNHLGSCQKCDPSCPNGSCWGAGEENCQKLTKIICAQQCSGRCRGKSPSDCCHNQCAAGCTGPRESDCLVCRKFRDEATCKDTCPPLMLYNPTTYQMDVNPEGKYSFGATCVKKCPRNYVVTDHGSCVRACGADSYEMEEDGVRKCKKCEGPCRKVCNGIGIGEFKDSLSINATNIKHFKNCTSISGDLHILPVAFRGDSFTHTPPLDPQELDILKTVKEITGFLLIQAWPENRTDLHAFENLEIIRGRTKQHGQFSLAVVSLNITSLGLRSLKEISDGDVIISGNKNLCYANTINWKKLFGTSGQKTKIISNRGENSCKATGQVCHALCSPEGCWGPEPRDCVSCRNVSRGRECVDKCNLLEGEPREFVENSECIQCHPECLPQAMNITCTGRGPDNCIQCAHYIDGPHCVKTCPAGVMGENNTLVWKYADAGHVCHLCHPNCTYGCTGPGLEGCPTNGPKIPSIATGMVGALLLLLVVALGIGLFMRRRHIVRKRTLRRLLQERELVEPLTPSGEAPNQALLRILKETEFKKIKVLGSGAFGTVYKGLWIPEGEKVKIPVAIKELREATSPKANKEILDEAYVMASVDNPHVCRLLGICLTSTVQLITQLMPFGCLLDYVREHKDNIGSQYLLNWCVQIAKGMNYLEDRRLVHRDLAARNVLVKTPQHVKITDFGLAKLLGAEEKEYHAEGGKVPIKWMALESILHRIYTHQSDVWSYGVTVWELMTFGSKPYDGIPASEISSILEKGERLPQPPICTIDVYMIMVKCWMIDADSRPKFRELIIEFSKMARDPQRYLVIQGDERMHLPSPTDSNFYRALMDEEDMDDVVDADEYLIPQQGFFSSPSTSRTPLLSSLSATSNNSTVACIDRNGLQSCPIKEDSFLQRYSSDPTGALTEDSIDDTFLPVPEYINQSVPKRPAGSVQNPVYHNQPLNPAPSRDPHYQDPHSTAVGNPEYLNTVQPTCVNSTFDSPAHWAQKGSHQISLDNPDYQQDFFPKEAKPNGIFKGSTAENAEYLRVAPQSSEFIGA

[2] = target: T1, Epidermal growth factor receptor; test: Inhibition of wild type EGFR (unknown origin) incubated for 5 mins prior to ATP addition measured after 30 mins by HTRF method
Cytochrome P450 2D6 = Cytochrome P450 2D6 (Homo sapiens, UniProt P10635); test: Inhibition of human recombinant CYP2D6 after 20 mins by LC/MS/MS analysis; format: ADME
Chain of Cytochrome P450 2D6 (P10635 whole entry): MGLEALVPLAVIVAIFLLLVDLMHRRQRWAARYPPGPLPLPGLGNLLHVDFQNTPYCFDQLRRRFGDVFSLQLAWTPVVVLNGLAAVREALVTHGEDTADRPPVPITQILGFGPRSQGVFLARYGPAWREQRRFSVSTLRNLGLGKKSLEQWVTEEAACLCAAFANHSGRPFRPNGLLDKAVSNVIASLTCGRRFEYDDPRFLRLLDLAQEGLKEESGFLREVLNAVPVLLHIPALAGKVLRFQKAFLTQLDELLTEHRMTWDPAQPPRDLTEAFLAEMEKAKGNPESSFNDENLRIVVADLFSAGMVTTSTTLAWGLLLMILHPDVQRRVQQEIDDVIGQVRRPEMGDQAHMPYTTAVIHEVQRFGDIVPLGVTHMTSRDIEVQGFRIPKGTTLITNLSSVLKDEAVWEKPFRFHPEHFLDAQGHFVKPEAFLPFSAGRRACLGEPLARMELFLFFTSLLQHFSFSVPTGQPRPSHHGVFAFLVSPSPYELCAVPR

Cytochrome P450 3A4 = Cytochrome P450 3A4 (Homo sapiens, UniProt P08684); test: Inhibition of human recombinant CYP3A4 after 20 mins by LC/MS/MS analysis; format: ADME
Chain of Cytochrome P450 3A4 (P08684 whole entry): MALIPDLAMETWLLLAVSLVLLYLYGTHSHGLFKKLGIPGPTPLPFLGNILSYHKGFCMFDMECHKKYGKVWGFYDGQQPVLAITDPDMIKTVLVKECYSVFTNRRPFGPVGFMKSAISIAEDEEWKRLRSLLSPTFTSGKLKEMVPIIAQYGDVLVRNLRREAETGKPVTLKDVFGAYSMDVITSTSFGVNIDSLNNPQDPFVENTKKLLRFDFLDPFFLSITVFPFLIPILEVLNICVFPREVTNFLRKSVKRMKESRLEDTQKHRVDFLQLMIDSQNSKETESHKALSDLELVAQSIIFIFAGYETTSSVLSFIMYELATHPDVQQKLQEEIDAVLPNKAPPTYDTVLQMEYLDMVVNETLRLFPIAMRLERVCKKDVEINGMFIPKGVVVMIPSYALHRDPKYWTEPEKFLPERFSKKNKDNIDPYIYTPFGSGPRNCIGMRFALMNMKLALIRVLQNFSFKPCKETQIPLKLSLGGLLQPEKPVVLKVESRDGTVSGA

A549 = test: Cytotoxicity against human A549 cells after 48 hrs by CellTiter-Glo assay; format: functional, cell-based; details: A549, 48 h
Cytochrome P450 2C9 = Cytochrome P450 2C9 (Homo sapiens, UniProt P11712); test: Inhibition of human recombinant CYP2C9 after 20 mins by LC/MS/MS analysis; format: ADME
Chain of Cytochrome P450 2C9 (P11712 whole entry): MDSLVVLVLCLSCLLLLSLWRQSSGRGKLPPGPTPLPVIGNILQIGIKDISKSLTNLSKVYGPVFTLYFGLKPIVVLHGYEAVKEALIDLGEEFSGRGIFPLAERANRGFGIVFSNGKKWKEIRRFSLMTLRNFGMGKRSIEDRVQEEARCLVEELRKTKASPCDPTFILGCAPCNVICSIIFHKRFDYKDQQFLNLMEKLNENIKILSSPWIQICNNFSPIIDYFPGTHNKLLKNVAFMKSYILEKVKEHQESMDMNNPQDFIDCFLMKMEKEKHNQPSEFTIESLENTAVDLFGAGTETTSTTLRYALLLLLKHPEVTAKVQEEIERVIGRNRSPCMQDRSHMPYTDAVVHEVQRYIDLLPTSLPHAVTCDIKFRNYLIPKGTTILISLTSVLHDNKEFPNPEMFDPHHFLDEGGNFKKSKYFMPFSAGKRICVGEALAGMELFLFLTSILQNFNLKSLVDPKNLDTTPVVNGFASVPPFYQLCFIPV

Cytochrome P450 1A2 = target: T2, Cytochrome P450 1A2 (Homo sapiens, UniProt P05177); test: Inhibition of human recombinant CYP1A2 after 20 mins by LC/MS/MS analysis; format: ADME
T2 sequence (P05177 whole entry): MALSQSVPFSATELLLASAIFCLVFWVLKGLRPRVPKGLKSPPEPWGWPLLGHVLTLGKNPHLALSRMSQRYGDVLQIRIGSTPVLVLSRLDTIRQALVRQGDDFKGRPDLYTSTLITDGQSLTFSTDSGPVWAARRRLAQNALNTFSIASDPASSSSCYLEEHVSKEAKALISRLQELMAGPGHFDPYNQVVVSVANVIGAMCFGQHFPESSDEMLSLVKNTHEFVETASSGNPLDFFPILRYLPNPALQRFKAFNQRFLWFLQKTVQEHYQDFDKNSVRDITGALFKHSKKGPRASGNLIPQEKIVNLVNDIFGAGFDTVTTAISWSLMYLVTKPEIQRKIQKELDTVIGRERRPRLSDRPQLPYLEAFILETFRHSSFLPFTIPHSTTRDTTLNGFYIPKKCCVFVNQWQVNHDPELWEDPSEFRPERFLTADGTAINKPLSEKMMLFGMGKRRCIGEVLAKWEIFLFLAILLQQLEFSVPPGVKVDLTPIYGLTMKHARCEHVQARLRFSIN

[3] = test system: Epidermal growth factor receptor (Homo sapiens), P00533 [T790M]; test: Inhibition of EGFR T790M mutant (unknown origin) incubated for 5 mins prior to ATP addition measured after 30 mins by HTRF method; format: protein assay
Chain of Epidermal growth factor receptor (Homo sapiens), P00533 [T790M] (P00533 whole entry T790M): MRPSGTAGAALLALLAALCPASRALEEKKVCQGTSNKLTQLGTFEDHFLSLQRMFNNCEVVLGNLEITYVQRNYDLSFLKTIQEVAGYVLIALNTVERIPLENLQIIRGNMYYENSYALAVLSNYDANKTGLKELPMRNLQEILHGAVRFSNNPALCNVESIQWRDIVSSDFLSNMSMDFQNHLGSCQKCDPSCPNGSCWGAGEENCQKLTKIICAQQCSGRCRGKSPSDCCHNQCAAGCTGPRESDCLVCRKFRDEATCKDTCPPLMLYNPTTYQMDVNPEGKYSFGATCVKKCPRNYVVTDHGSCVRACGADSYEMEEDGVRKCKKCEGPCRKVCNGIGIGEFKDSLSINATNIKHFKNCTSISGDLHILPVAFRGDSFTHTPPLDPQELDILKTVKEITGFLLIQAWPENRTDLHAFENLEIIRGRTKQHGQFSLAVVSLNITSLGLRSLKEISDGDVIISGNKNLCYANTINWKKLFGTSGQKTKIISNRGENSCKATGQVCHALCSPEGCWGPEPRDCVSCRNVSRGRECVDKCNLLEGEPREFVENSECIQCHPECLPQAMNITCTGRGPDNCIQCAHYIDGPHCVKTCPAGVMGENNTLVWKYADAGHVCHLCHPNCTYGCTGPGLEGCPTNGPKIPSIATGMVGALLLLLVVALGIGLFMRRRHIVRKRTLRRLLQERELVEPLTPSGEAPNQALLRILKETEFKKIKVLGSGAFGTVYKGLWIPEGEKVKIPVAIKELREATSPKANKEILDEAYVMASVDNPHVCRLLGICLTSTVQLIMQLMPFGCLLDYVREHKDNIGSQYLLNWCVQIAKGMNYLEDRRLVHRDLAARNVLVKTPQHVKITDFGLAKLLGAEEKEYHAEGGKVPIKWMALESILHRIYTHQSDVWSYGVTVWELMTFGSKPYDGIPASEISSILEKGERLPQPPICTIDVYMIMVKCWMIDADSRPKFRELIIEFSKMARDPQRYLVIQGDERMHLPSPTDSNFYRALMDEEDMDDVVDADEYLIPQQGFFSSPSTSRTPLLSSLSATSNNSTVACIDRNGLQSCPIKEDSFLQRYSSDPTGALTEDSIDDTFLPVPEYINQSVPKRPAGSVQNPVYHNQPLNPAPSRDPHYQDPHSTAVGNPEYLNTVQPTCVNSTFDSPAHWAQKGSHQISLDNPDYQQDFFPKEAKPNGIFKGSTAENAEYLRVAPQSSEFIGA

SW-620 = test: Cytotoxicity against human SW620 cells after 48 hrs by CellTiter-Glo assay; format: functional, cell-based; details: SW-620, 48 h
K562 = test: Cytotoxicity against human K562 cells after 48 hrs by CellTiter-Glo assay; format: functional, cell-based; details: K562, 48 h
Mus musculus [4] = test: Toxicity in nude mouse xenografted with human A431 cells assessed as weight loss at 200 mg/kg/day, po qd after 12 days; format: organism-based, A-431; parameters: route oral; details: in vivo, 288 h
Method in brief: (§1)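 A431 xenograft; dosing began once tumours reached 50–150 mm³. Mice randomized, n = 6/group, given test agent, gefitinib reference or vehicle by oral gavage once daily at 200 mg/kg/day. Body weight and tumour volume recorded twice weekly; mortality and weight loss noted over treatment (tumour mass read on days 0, 4, 7, 10, 12).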

Mus musculus [5] = test: Toxicity in nude mouse xenografted with human A431 cells assessed as mortality at 200 mg/kg/day, po qd after 12 days; format: organism-based, A-431; parameters: route oral; details: in vivo, 288 h; method in brief: as §1
Mus musculus [6] = test: AUC (0 to 24 hrs) in BALB/c mouse at 3 mg/kg, iv; format: ADME, organism-based, Plasma; parameters: time < 24 hr, dose 3 mg/kg, route intravenous; details: in vivo
Method in brief: (§2)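 Mice (12 per treatment group) received a single dose, either intravenously at 3 mg/kg or orally at 10 mg/kg. Plasma exposure was followed over 24 h to derive AUC(0–24 h) in μM·min, t1/2 and tmax in min, and Cmax in μM. Oral bioavailability (F%) was derived from the oral versus i.v. data.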

A-431 = test: animal or person; format: functional, Homo sapiens; details: Mus musculus, A-431, 288 h, route oral, read-out: TGI
[7] = Half life in BALB/c mouse at 3 mg/kg, iv; format: ADME, organism-based; parameters: dose 3 mg/kg, route intravenous; details: in vivo; method in brief: as §2
[8] = target: T1, Epidermal growth factor receptor; details: A-431, at 1 µM
[9] = target: Voltage-gated inwardly rectifying potassium channel KCNH2 (Homo sapiens, UniProt Q12809); test: Inhibition of human ERG channel by patch clamp assay
Chain of Voltage-gated inwardly rectifying potassium channel KCNH2 (Q12809 whole entry): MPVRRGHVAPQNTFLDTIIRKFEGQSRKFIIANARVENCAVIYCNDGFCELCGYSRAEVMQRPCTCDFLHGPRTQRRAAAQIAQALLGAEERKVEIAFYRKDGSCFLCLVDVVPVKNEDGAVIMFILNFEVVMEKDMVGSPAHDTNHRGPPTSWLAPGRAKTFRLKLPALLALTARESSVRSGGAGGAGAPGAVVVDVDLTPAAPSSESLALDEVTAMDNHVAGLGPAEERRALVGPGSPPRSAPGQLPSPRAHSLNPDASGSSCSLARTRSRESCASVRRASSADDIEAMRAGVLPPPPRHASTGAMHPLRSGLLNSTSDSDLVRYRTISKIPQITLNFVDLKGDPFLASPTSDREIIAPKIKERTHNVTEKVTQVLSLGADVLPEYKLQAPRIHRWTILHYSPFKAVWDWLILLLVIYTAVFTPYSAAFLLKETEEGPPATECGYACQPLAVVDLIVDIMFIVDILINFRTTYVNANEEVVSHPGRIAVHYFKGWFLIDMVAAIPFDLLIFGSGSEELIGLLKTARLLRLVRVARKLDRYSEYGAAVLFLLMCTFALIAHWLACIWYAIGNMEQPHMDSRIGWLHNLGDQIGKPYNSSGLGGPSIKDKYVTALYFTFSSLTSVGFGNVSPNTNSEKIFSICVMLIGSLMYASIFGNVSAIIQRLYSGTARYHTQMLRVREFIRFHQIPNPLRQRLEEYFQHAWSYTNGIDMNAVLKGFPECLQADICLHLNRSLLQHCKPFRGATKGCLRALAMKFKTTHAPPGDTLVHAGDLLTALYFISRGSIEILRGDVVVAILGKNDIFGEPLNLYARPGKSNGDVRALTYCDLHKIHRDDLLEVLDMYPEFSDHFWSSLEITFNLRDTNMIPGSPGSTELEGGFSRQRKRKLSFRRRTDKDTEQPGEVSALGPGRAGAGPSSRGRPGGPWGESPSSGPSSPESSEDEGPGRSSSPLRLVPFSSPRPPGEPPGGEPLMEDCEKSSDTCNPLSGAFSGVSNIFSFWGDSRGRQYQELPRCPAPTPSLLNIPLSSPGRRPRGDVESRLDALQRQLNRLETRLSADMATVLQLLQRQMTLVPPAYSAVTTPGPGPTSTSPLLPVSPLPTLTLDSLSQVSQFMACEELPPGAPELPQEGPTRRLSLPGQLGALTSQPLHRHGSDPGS

Mus musculus [10] = test: Oral bioavailability in BALB/c mouse at 10 mg/kg; format: ADME, organism-based; details: in vivo; method in brief: as §2
[11] = Cmax in BALB/c mouse at 3 mg/kg, iv; format: ADME, organism-based; parameters: dose 3 mg/kg, route intravenous; details: in vivo; method in brief: as §2
[12] = Tmax in BALB/c mouse at 3 mg/kg, iv; format: ADME, organism-based; parameters: dose 3 mg/kg, route intravenous; details: in vivo; method in brief: as §2
[13] = Half life in BALB/c mouse at 10 mg/kg, po; format: ADME, organism-based; parameters: dose 10 mg/kg, route oral; details: in vivo; method in brief: as §2
Mus musculus [14] = test: AUC (0 to 24 hrs) in BALB/c mouse at 10 mg/kg, po; format: ADME, organism-based, Plasma; parameters: time < 24 hr, dose 10 mg/kg, route oral; details: in vivo; method in brief: as §2
[15] = Cmax in BALB/c mouse at 10 mg/kg, po; format: ADME, organism-based; parameters: dose 10 mg/kg, route oral; details: in vivo; method in brief: as §2
[16] = Tmax in BALB/c mouse at 10 mg/kg, po; format: ADME, organism-based; parameters: dose 10 mg/kg, route oral; details: in vivo; method in brief: as §2

Structure (SMILES) | IC50 (Cytochrome P450 2D6) [µM] | IC50 (Cytochrome P450 3A4) [µM] | IC50 (A549) [µM] | IC50 (Cytochrome P450 2C9) [µM] | IC50 (Cytochrome P450 1A2) [µM] | inhibition [3] | IC50 (SW-620) [µM] | IC50 (K562) [µM] | Activity (Mus musculus [4]) | Activity (Mus musculus [5]) | also measured
Fc1ccc(Nc2ncnc3cc4c(cc23)NCCO4)cc1Cl |  |  |  |  |  |  |  |  |  |  | Ratio IC50 [1]: 20000; IC50 [2]: 0.00129 µM
CN(C)C/C=C/C(=O)N1CCOc2cc3ncnc(Nc4ccc(OCc5cccc(F)c5)c(Cl)c4)c3cc21 | > 10 | > 10 | > 10 | > 10 | > 10 | Active | 6.2 | > 10 |  |  | 
COc1cc2ncnc(Nc3ccc(F)c(Cl)c3)c2cc1OCCCN1CCOCC1 [GEFITINIB] |  |  |  |  |  |  |  |  | Non-toxic | Non-toxic | 
CN(C)C/C=C/C(=O)N1CCOc2cc3ncnc(Nc4ccc(F)c(Cl)c4)c3cc21 | > 10 | > 10 | > 10 | > 10 | > 10 | Active | 25.4 | > 10 | Non-toxic | Non-toxic | AUC (Mus musculus [6]): 25.4 µM·min; inhibition in vivo at 200 mg/kg/day (A-431): 66.8%; half-life [7]: 12.7 h; inhibition [8]: Active; IC50 [9]: > 10 µM; F (Mus musculus [10]): 26.1%; Cmax [11]: 290 nM; Tmax [12]: 2 min; half-life [13]: 9.13 h; AUC (Mus musculus [14]): 133 µM·min; Cmax [15]: 360 nM; Tmax [16]: 0.75 h
